In ChEMBL document CHEMBL1131093, “ATP-Citrate lyase as a target for hypolipidemic intervention. 2. Synthesis and evaluation of (3R,5S)-omega-substituted-3-carboxy-3, 5-dihydroxyalkanoic acids and their gamma-lactone prodrugs as inhibitors of the enzyme in vitro and in vivo” (J Med Chem, 1998):
Several values for one entry are separate records, joined by “and”; a condition that tells them apart may be missing. Equal entries are not always repeated.

What was measured:
HepG2 [1] = test: Inhibition of ATP levels in HepG2 cells was measured at 100 uM concentration.; assay type: functional, Homo sapiens; set-up: scale not given: the % may be the effect or the level left
Procedure, shortened: (§1)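 Compounds were applied to HepG2 cells as their γ-lactone prodrugs. De novo cholesterol synthesis, fatty acid synthesis and cellular ATP levels were each expressed as % of control. Significance was marked at p < 0.001.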

ATP-citrate synthase [2] = molecular target: T1, ATP-citrate synthase (Rattus norvegicus, UniProt P16638); test: Inhibitory activity was tested against rat ATP-Citrate Lyase (ACL) enzyme
T1 sequence (P16638 whole entry): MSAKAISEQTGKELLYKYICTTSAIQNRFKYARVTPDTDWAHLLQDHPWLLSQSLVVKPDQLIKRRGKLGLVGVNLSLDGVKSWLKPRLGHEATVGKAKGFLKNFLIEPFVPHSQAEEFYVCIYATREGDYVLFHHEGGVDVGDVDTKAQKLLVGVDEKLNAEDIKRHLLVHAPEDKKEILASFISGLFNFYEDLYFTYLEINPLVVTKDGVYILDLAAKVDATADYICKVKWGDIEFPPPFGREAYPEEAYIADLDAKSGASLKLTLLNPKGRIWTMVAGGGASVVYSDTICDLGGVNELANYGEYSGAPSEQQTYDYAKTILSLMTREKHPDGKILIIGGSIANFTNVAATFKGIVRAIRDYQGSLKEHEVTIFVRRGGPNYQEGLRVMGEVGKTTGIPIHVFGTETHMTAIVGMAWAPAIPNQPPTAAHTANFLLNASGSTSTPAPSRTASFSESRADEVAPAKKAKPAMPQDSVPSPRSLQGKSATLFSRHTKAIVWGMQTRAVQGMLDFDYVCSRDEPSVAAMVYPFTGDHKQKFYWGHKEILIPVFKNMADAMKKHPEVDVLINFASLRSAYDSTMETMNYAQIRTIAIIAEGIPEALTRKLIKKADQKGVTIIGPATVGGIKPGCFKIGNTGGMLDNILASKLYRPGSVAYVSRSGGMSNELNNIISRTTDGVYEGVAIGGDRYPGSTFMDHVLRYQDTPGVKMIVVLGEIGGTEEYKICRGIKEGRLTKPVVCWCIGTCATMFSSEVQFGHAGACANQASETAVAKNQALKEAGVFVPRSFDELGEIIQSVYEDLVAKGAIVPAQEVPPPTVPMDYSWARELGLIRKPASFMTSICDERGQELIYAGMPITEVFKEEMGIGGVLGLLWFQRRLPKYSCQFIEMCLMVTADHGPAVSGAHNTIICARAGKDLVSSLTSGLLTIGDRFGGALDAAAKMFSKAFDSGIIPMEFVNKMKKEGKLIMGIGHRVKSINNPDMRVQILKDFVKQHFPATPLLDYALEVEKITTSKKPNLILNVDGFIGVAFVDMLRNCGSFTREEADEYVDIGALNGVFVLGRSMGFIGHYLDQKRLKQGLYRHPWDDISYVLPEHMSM

ATP-citrate synthase [3] = molecular target: T2, ATP-citrate synthase (Homo sapiens, UniProt P53396); test: Inhibitory activity was tested against human recombinant ATP-Citrate Lyase (ACL) enzyme
T2 sequence (P53396 whole entry): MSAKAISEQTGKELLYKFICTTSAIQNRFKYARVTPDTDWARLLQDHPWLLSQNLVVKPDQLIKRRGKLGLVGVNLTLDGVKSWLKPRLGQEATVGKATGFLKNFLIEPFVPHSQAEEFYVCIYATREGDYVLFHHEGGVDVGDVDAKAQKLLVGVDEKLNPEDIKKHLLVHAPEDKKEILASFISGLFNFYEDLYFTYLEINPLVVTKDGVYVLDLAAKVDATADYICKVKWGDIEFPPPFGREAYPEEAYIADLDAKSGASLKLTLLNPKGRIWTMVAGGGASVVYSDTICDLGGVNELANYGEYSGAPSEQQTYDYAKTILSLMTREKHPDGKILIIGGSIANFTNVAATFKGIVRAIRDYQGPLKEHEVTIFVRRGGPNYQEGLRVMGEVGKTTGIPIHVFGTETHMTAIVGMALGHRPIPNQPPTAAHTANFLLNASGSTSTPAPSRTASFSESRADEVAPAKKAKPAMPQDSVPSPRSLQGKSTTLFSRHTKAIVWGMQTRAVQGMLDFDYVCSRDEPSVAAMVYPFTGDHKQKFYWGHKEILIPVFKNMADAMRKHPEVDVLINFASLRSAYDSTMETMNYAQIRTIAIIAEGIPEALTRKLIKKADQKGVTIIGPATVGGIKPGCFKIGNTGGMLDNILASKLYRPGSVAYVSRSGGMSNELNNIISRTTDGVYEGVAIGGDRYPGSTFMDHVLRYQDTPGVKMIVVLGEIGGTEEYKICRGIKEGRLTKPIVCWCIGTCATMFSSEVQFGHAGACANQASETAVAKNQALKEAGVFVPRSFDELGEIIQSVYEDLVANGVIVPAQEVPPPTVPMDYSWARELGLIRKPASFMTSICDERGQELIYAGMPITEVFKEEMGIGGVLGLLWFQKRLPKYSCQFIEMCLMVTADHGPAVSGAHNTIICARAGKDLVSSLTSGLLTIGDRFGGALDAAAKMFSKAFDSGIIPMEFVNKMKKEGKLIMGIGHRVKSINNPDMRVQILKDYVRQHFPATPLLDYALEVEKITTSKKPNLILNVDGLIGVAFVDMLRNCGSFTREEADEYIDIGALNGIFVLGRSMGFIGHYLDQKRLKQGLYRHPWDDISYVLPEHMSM
Procedure, shortened: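 Recombinant human ACL enzyme. Compounds purified as γ-lactones were hydrolysed back to the open hydroxy diacid with excess aqueous NaOH before being added to the assay buffer mix. Potency is reported as the reversible Ki for enzyme inhibition.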

HepG2 [4] = test: Inhibition of cholesterol synthesis in HepG2 cells was measured at 100 uM concentration.; assay type: functional, Homo sapiens; set-up: scale not given: the % may be the effect or the level left; procedure, shortened: as §1
HepG2 [5] = test: Inhibition of ATP levels in HepG2 cells was measured at 28.2 uM concentration.; assay type: functional, Homo sapiens; set-up: scale not given: the % may be the effect or the level left
HepG2 [6] = test: Inhibition of ATP levels in HepG2 cells was measured at 10 uM concentration.; assay type: functional, Homo sapiens; set-up: scale not given: the % may be the effect or the level left; procedure, shortened: as §1
HepG2 [7] = test: Inhibition of fatty acid synthesis in HepG2 cells was measured at 10 uM concentration.; assay type: functional, Homo sapiens; set-up: scale not given: the % may be the effect or the level left; procedure, shortened: as §1
Rattus norvegicus [8] = test: % Reduction of plasma triglyceride in the rat was measured at dose 37.5 mg/kg/d; assay type: functional
Procedure, shortened: (§2)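 Male Sprague-Dawley rats were kept on a reverse 12 h light/12 h dark cycle with free access to RM1 powdered diet and water. Compound was given orally by gavage as two doses 24 h apart. Blood was drawn mid dark cycle, 4 h after the second dose, into EDTA. Plasma was separated at 1500g for 15 min. Triglyceride was measured enzymatically (GPO-PAP) and reported as % reduction from control.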

HepG2 [9] = test: Inhibition of ATP levels in HepG2 cells was measured at 3 uM concentration.; assay type: functional, Homo sapiens; set-up: scale not given: the % may be the effect or the level left; procedure, shortened: as §1
HepG2 [10] = test: Inhibition of cholesterol synthesis in HepG2 cells was measured at 10 uM concentration.; assay type: functional, Homo sapiens; set-up: scale not given: the % may be the effect or the level left; procedure, shortened: as §1
HepG2 [11] = test: Inhibition of cholesterol synthesis in HepG2 cells was measured at 3 uM concentration.; assay type: functional, Homo sapiens; set-up: scale not given: the % may be the effect or the level left; procedure, shortened: as §1
Rattus norvegicus [12] = test: % Reduction of plasma triglyceride in the rat was measured at dose 75 mg/kg/d; assay type: functional; procedure, shortened: as §2
HepG2 [13] = test: Inhibition of fatty acid synthesis in HepG2 cells was measured at 3 uM concentration.; assay type: functional, Homo sapiens; set-up: scale not given: the % may be the effect or the level left; procedure, shortened: as §1
HepG2 [14] = test: Inhibition of fatty acid synthesis in HepG2 cells was measured at 5 uM concentration.; assay type: functional, Homo sapiens; set-up: scale not given: the % may be the effect or the level left; procedure, shortened: as §1
HepG2 [15] = test: (§3) Inhibition of fatty acid synthesis in HepG2 cells was measured at 15 uM concentration.; assay type: functional, Homo sapiens; set-up: scale not given: the % may be the effect or the level left; procedure, shortened: as §1
HepG2 [16] = test: Inhibition of ATP levels in HepG2 cells was measured at 30 uM concentration.; assay type: functional, Homo sapiens; set-up: scale not given: the % may be the effect or the level left; procedure, shortened: as §1
HepG2 [17] = test: Inhibition of cholesterol synthesis in HepG2 cells was measured at 15 uM concentration.; assay type: functional, Homo sapiens; set-up: scale not given: the % may be the effect or the level left; procedure, shortened: as §1
HepG2 [18] = test: Inhibition of cholesterol synthesis in HepG2 cells was measured at 5 uM concentration.; assay type: functional, Homo sapiens; set-up: scale not given: the % may be the effect or the level left; procedure, shortened: as §1
HepG2 [19] = test: Inhibition of ATP levels in HepG2 cells was measured at 5 uM concentration.; assay type: functional, Homo sapiens; set-up: scale not given: the % may be the effect or the level left; procedure, shortened: as §1
HepG2 [20] = test: Inhibition of ATP levels in HepG2 cells was measured at 15 uM concentration.; assay type: functional, Homo sapiens; set-up: scale not given: the % may be the effect or the level left; procedure, shortened: as §1
HepG2 [21] = test: Inhibition of fatty acid synthesis in HepG2 cells was measured at 30 uM concentration.; assay type: functional, Homo sapiens; set-up: scale not given: the % may be the effect or the level left; procedure, shortened: as §1
HepG2 [22] = test: Inhibition of cholesterol synthesis in HepG2 cells was measured at 30 uM concentration.; assay type: functional, Homo sapiens; set-up: scale not given: the % may be the effect or the level left; procedure, shortened: as §1
HepG2 [23] = test: as §3; assay type: functional, Homo sapiens; set-up: scale not given: the % may be the effect or the level left; procedure, shortened: as §1; remark: listed apart in the source

| Structure (SMILES) | Control (HepG2 [14]) [%] | Control (HepG2 [15]) [%] | Control (HepG2 [16]) [%] | Control (HepG2 [17]) | Control (HepG2 [18]) [%] | Control (HepG2 [20]) | Control (HepG2 [21]) [%] | Control (HepG2 [22]) [%] | Control (HepG2 [23]) [%] | other results |
| --- | --- | --- | --- | --- | --- | --- | --- | --- | --- | --- |
| O=C(O)C[C@@](O)(C[C@H](O)CCCCCCc1ccc(Cl)cc1Cl)C(=O)O (stereo in doubt; 45) |  |  |  |  |  |  |  |  |  | Control (HepG2 [1]): 104%; Ki (ATP-citrate synthase [2]): 1000 nM; Ki (ATP-citrate synthase [3]): 1000 nM; Control (HepG2 [4]): 84% |
| Cc1cn(-c2cc(Cl)ccc2CCCCCC[C@@H]2C[C@](O)(CC(=O)O)C(=O)O2)cc1C |  |  |  |  |  |  |  |  |  | Control (HepG2 [5]): 96%; Control (HepG2 [6]): 96% and 101%; Control (HepG2 [7]): 75% and 89%; Reduction (Rattus norvegicus [8]): 10%; Control (HepG2 [9]): 98%; Control (HepG2 [10]): 82%; Control (HepG2 [11]): 104%; Reduction (Rattus norvegicus [12]): 20%; Control (HepG2 [13]): 102% |
| O=C(O)C[C@@]1(O)C[C@@H](CCCCCCc2ccc(Cl)cc2Cl)OC1=O (stereo in doubt; (-)-77) | 123 | 90 | 98 | 37% and 33% | 105 | 99% and 98% | 39 | 9 | 82 | Control (HepG2 [19]): 101% |
| O=C(O)C[C@@]1(O)C[C@@H](CCCCCCc2ccc(Cl)cc2Cl)OC1=O (stereo in doubt; (+)-77) | 113 | 81 | 99 | 52% and 41% | 95 | 100% | 25 | 11 | 69 |  |
